Experimental data reported in ChEMBL document CHEMBL4304759, “Identifying Novel Anti-Osteoporosis Leads with a Chemotype-Assembly Approach” (J Med Chem, 2019).

Tested on: BMDM
Assay: Anti-osteoporosis activity in C57BL/6 mouse bone marrow macrophages assessed as inhibition of M-CSF/RANKL-induced osteoclast differentiation supplemented with fresh medium containing compounds every 2 days for 5 measured post-last dose by TRAP staining based assay
Format: functional, cell-based
Details: C57BL/6, BMDM, 5 days
In short: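 Mouse (C57BL/6, 6-week) BMMs were plated at 6×10³ cells/well with M-CSF 30 ng/mL overnight, then given complete α-MEM with M-CSF and GST-rRANKL 100 ng/mL plus compound at varied concentrations, refreshed every 2 days. At day 5 cells were fixed in 4% paraformaldehyde and TRAcP-stained; TRAcP+ cells with >3 nuclei were counted.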

Row | IC50 [nM] | SMILES
1 | 6750 | CCOc1cc(C(=O)Nc2nccs2)cc(OCC)c1OCC
2 | 190 | O=C(Cn1cc(-c2ccc(F)cc2)nn1)Nc1nccs1
3 | > 30000 | Cc1cc(NC(=O)Cn2cc(-c3ccccc3Cl)nn2)no1
4 | > 30000 | N#Cc1ccc(-c2cn(CC(=O)Nc3nc4ccccc4s3)nn2)cc1
5 | 1840 | CCOC(=O)c1sc(NC(=O)Cn2cc(-c3ccc([N+](=O)[O-])cc3)nn2)nc1C
6 | 3980 | CCCn1c(=O)c(C(=O)Nc2nccs2)c(O)c2ccccc21
7 | > 30000 | O=C(Cn1cc(-c2cccc(Cl)c2)nn1)Nc1nccs1
8 | 3280 | O=C(Cn1cc(-c2ccc([N+](=O)[O-])cc2)nn1)Nc1nc2ccccc2s1
9 | 1240 | Cc1csc(NC(=O)Cn2cc(-c3ccccc3Cl)nn2)n1
10 | 40 | Cc1csc(NC(=O)Cn2cc(-c3cccs3)nn2)n1
11 | > 30000 | Cc1cc(NC(=O)Cn2cc(-c3ccc(F)cc3)nn2)no1
12 | > 30000 | Cc1cnc(NC(=O)c2ccc3c(c2)OCO3)s1
13 | 2700 | O=C(C1=C(O)C(=O)N(CCCn2ccnc2)[C@@H]1c1cccc(O)c1)c1ccc2c(c1)OCCO2
14 | 2330 | CCOC(=O)c1sc(NC(=O)Cn2cc(-c3ccc(OC)cc3)nn2)nc1C
15 | 250 | Cc1csc(NC(=O)Cn2cc(-c3cccc(N)c3)nn2)n1
16 | 100 | Cc1csc(NC(=O)Cn2cc(-c3ccncc3)nn2)n1
17 | 1100 | O=C(Cn1cc(-c2ccc(Cl)cc2)nn1)Nc1nccs1
18 | 1910 | Cc1cc(NC(=O)Cn2cc(-c3ccc(Cl)cc3)nn2)no1
19 | 21400 | O=C(Cn1cc(-c2cccs2)nn1)Nc1nc2ccccc2s1
20 | 250 | Cc1csc(NC(=O)Cn2cc(-c3ccc(F)cc3)nn2)n1
21 | 120 | CCOC(=O)c1sc(NC(=O)Cn2cc(-c3ccncc3)nn2)nc1C
22 | 4240 | O=C(NCc1ccco1)c1cc2ccccc2c(=O)o1
23 | 1220 | Cc1cc(NC(=O)Cn2cc(-c3ccc([N+](=O)[O-])cc3)nn2)no1

Row | IC50 [nM] | SMILES
24 | 3150 | O=C(c1cc2ccccc2s1)N1CCOCC1
25 | 660 | CCOC(=O)c1sc(NC(=O)Cn2cc(-c3ccc(F)cc3)nn2)nc1C
26 | 12600 | CC(C)Oc1ccccc1C(=O)Nc1nccs1
27 | 520 | Cc1csc(NC(=O)Cn2cc(-c3ccc(Cl)cc3)nn2)n1
28 | > 30000 | COC(=O)c1ccc(-c2cn(CC(=O)Nc3cc(C)on3)nn2)cc1
29 | > 30000 | Cc1cc(NC(=O)Cn2cc(-c3cccc(Cl)c3)nn2)no1
30 | 2140 | COc1cccc(OC)c1C(=O)Nc1nc(C)c(C(C)=O)s1
31 | 9320 | Cc1cc(NC(=O)Cn2cc(-c3ccc(C#N)cc3)nn2)no1
32 | > 30000 | Cc1csc(NC(=O)Cn2cc(-c3ccc(C(=O)O)cc3)nn2)n1
33 | > 30000 | COc1cccc(-c2cn(-c3ccc(C(F)(F)F)cc3)nc2C(=O)N2CCc3ccccc3C2)c1
34 | > 30000 | O=C(Cn1cc(-c2ccc(F)cc2)nn1)Nc1nc2ccccc2s1
35 | > 30000 | Cc1cc(NC(=O)Cn2cc(-c3cccs3)nn2)no1
36 | 3980 | CCOC(=O)c1ccccc1SCC(=O)Nc1nccs1
37 | 50 | O=C(Cn1cc(-c2ccncc2)nn1)Nc1nc2ccccc2s1
38 | > 30000 | COc1cccc(-c2cn(-c3ccc(C(F)(F)F)cc3)nc2C(=O)NC2CCCCC2)c1
39 | > 30000 | C#Cc1ccc(-c2cn(CC(=O)Nc3nccs3)nn2)cc1
40 | 5130 | O=C(Nc1nc2ccccc2s1)c1cc2ccccc2c(=O)o1
41 | 8110 | Cc1nc(NC(=O)/C=C/c2ccc3c(c2)OCO3)sc1C
42 | 1270 | Nc1cccc(-c2cn(CC(=O)Nc3nccs3)nn2)c1
43 | 1040 | O=C(Cn1cc(-c2ccc([N+](=O)[O-])cc2)nn1)Nc1nccs1
44 | 190 | Cc1csc(NC(=O)Cn2cc(-c3ccc([N+](=O)[O-])cc3)nn2)n1
45 | 310 | CCOC(=O)c1sc(NC(=O)Cn2cc(-c3ccc(C#N)cc3)nn2)nc1C
46 | 430 | Cc1cc(NC(=O)Cn2cc(-c3ccncc3)nn2)no1

Row | IC50 [nM] | SMILES
47 | > 30000 | COC(=O)c1ccc(-c2cn(CC(=O)Nc3nc4ccccc4s3)nn2)cc1
48 | > 30000 | C#Cc1ccc(-c2cn(CC(=O)Nc3cc(C)on3)nn2)cc1
49 | 1190 | Cc1ccc(-c2csc(NCc3ccc(C)o3)n2)cc1
50 | 180 | CCOC(=O)c1sc(NC(=O)Cn2cc(-c3ccc(Cl)cc3)nn2)nc1C
51 | > 30000 | O=C(Cn1cc(-c2cccs2)nn1)Nc1nccs1
52 | > 30000 | COC(=O)c1ccc(-c2cn(CC(=O)Nc3nc(C)cs3)nn2)cc1
53 | > 30000 | COc1cccc(-c2cn(-c3ccc(C(F)(F)F)cc3)nc2C(=O)N2CCN(c3ncccn3)CC2)c1
54 | 60 | O=C(Cn1cc(-c2ccccc2Cl)nn1)Nc1nccs1
55 | 1110 | Nc1cccc(-c2cn(CC(=O)Nc3nc4ccccc4s3)nn2)c1
56 | > 30000 | COc1ccc(-c2cn(CC(=O)Nc3cc(C)on3)nn2)cc1
57 | 510 | COc1ccc(-c2cn(CC(=O)Nc3nccs3)nn2)cc1
58 | 4030 | Cc1ccc(-c2csc(NC(=O)c3ccc(C)o3)n2)cc1
59 | 3890 | COc1ccc(-c2cn(CC(=O)Nc3nc(C)cs3)nn2)cc1
60 | 130 | CCOC(=O)c1sc(NC(=O)Cn2cc(-c3ccccc3Cl)nn2)nc1C
61 | > 30000 | COc1cccc(-c2cn(-c3ccc(C(F)(F)F)cc3)nc2C(=O)NCCCN(C)C)c1
62 | > 30000 | O=C(Cn1cc(-c2ccccc2Cl)nn1)Nc1nc2ccccc2s1
63 | 130 | O=C(Cn1cc(-c2ccc(Cl)cc2)nn1)Nc1nc2ccccc2s1
64 | > 30000 | N#Cc1ccc(C(=O)Nc2nccs2)cc1
65 | 20 | CCOC(=O)c1sc(NC(=O)Cn2cc(-c3cccs3)nn2)nc1C
66 | 1330 | COc1ccc(-c2cn(CC(=O)Nc3nc4ccccc4s3)nn2)cc1
67 | 270 | N#Cc1ccc(-c2cn(CC(=O)Nc3nccs3)nn2)cc1
68 | 10000 | CCCN1C(=O)c2ccc(C(=O)Nc3nccs3)cc2C1=O
